# Screens (PubChem)
# Rows were chosen to be rich in hits. Some 4.9% of all compounds tested hit in one or more screens of this group.
# STAT1 act: STAT1 signaling activation; NIH 3T3 STAT1-luciferase reporter, IFN-gamma, luminescence; 100% = IFN-gamma alone, no compound; activation (% of control), % at 5.5 µM; 200,000 tested, 2.6% active;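 active = activation above the screen-wide mean activation plus 3 SD, cut at about 130% in these data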;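 note: raw ratio to IFN-gamma control signal so 100% means no change and 0% no light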
# STAT3 blocker: inhibitors of IL-6 induced STAT3 signaling | 190,000 tested, 0.89% active | inhibition, % at 5.5 µM | U3A cells, IL-6 STAT3-luciferase reporter, luminescence; host cell line lacks STAT1;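 active = inhibition above the mean inhibition across all screened compounds plus 3 SD, cut at about 44% in these data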;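 note: 0% = DMSO only wells and 100% = 100 µM nifuroxazide control wells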
# NF-kB neuron act: raises NF-kB expression in human neuronal cells. NF-kB reporter expression; active compounds read high. fold change at 12.5 µM. 190,000 tested, 1.6% active; in the data active = fold change above about 3.3
# STAT1 blocker: inhibitors of IFN-gamma induced STAT1 signaling. NIH 3T3 STAT1-luciferase reporter, luminescence. inhibition, % at 5.5 µM. 200,000 tested, 0.35% active. AID 920;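 active = inhibition above a set limit, the mean inhibition across all tested compounds plus 3 SD, cut at about 34% in these data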;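 note: 0% = IFN-gamma with DMSO and 100% = IFN-gamma with 300 µM nifuroxazide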
# APP 5'UTR act: APP 5'UTR luciferase reporter activation; SH-SY5Y APP 5'UTR luciferase reporter, luminescence; zero percent = DMSO vehicle wells; activation, % at 2 µM; 190,000 tested, 1% active; AID 1276;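 active = activation above a set limit, based on mean plus 3 SD of controls, cut at about 140% in these data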
# STAT3 activator: STAT3 signaling activation; U3A cells, IL-6 STAT3-luciferase reporter, luminescence; 100% = signal with IL-6 EC80 alone; activation (% of control), % at 5.6 µM; 190,000 tested, 0.91% active;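 active = activation above the screen-wide mean of compound activation plus 3 SD, cut at about 130% in these data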;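 note: 0% = background luminescence of wells with medium and substrate only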
#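 Material: STAT3-luciferase reporter U3A cells. Controls: IL-6-treated wells, 100% activation. Read-out: % activation versus median of IL-6-stimulated wells. Probe or stimulus: IL-6 stimulus at 33 ng/mL final. Timing: compound 1 h, then IL-6 6 h at 37 °C. Signal: reporter luminescence signal.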
# Starred values were filed as active, the others as inactive; . = not tested or not shown.
SMILES,STAT1 act,STAT3 blocker,NF-kB neuron act,STAT1 blocker,APP 5'UTR act,STAT3 activator
CCC(=O)NC(=S)Nc1ccc(NC(=S)NC(=O)c2ccc(C)cc2)cc1,93,9,1.1,6,9,95
O=C(NCCc1ccccc1)C1CCC(CNS(=O)(=O)c2cccs2)CC1 (configuration not stated),95,0,1.1,4,38,102
C/C(=N\Nc1ccc(C(=O)O)cc1)c1ccc(-n2ccnc2)cc1,138*,0,1,-43,102,107
CC(C)C(=O)N1CCN(c2ccc([N+](=O)[O-])c(NC(C)c3ccccc3)c2)CC1 (configuration not stated),105,0,0.38,-6,8,100
O=C(Nc1nc2ccc(Cl)cc2s1)c1ccc(Br)o1,148*,14,3.5*,-52,112,87
Cc1ccc(-n2nnc(-c3cnc4ccccc4c3)n2)cc1,106,.,4.5*,-5,194*,.
CC(=O)Nc1cc(-c2ccc(Cl)cc2)[nH]n1,144*,2,2.3,-50,11,101
O=C(Oc1ccc2ccccc2c1Cl)N1CCCC1,144*,-11,5.1*,-48,143*,114
CC(C)=CC(=O)Nc1ccc(S(=O)(=O)Nc2ccccn2)cc1,102,10,0.99,-3,8,97
CC(C)c1ccc(/C=C/C2=NNC(=O)CC2)cc1,136*,36,4.6*,-38,165*,71
COc1ccc(C(=O)c2c[nH]c3ccccc23)cc1,134*,-12,3.5*,-43,96,109
COc1ccc(/C(O)=C2/C(=O)C(=O)N(CCN3CCOCC3)C2c2ccccn2)cc1 (configuration not stated),143*,7,1.3,-47,-16,98
Cc1ccc(/C=C2/NC(=O)N(c3ccccc3)C2=O)o1,116,15,1.9,-18,32,97
COc1ccc(N=C2NC(=O)S/C2=C\c2ccc(N(C)C)cc2)cc1,132*,-3,1.6,-35,23,107
O=C(CNC(=O)c1ccccc1C(=O)O)c1ccccc1,130*,16,1.7,-33,69,89
Cc1ccc2cccc(Oc3ncnc4scc(-c5ccc(Cl)cc5)c34)c2n1,101,-8,1.1,-1,5,106
Cc1cc(C)nc(SCSc2nc(C)cc(C)n2)n1,95,3,1.2,4,-5,101
Cc1csc(SCc2nnc(-c3ccccc3Br)o2)n1,134*,7,5.4*,-37,185*,98
CC(=O)NCc1ccc(S(=O)(=O)NC(C(=O)O)C(C)C)cc1 (configuration not stated),97,-6,1.1,2,2,106
c1ccc(-c2noc(CC3CCCCC3)n2)cc1,136*,10,1.6,-40,59,98
O=[N+]([O-])c1cc2c(cc1C=Nc1ccccc1)OCO2,99,2,1.1,2,3,103
CC(=O)Nc1ccc(NC(=O)c2ccccc2CCc2ccccc2)cc1,100,-4,1.1,-3,18,104
O=C(Oc1cccc(-c2cnc3ccccc3n2)c1)c1ccco1,105,16,3.5*,-5,122,90
CC(C)=CC(=O)Nc1ccc2c(c1)OCO2,111,14,4.5*,-12,126,91
O=C(Cn1c(O)c(/C=C2\C=Nc3ccccc32)sc1=O)N1CCOCC1,103,-36,0.95,-6,17,134*
SMILES,STAT1 act,STAT3 blocker,NF-kB neuron act,STAT1 blocker,APP 5'UTR act,STAT3 activator
O=C(NC(=S)Nc1ccc2cn[nH]c2c1)c1ccccc1,148*,-8,1,-53,44,113
CC(CC(=O)NCC1CCCO1)c1ccccc1 (configuration not stated),102,4,1.1,-2,5,101
O=c1c2c(nc3cc(-c4cccc(Cl)c4)[nH]n13)CCC2,135*,6,5.4*,-39,143*,98
CC(=O)Nc1cccc(-c2csc(Nc3ccccn3)n2)c1,143*,18,5.4*,-49,184*,87
O=C(/C=C/c1ccccc1)OCc1cncs1,129*,15,2,-31,29,94
C=CCN=C(NC#N)SCC(=O)c1cccc(OC)c1,137*,-18,2.1,-41,30,117
Cc1cccc(C(=O)Nc2cccc(-c3cnc4ccccc4n3)c2)c1,97,26,1.4,6,0,83
N/C(=N\OC(=O)c1ccco1)c1cccc(Br)c1,127,-9,3,-29,137*,104
COc1ccccc1C(=O)Nc1ccc2c(c1)OCCO2,140*,-18,3.5*,-43,137*,118
Cc1nc(NC(=S)Nc2ccccc2)sc1C,124,-2,4.8*,-26,140*,103
Cc1ccc(C2=NCN(c3ccc(C(=O)O)cc3)C(=S)N2)cc1,136*,-5,1.8,-37,28,106
Nc1nc(CSc2ncn(-c3ccccc3)n2)cs1,132*,-5,2.8,-35,107,109
CN(C)c1ccc(C=Nc2ccccc2)cc1,98,6,1.2,2,-13,98
CC(=O)Nc1ccc2nc(NC(=O)COc3ccccc3Cl)sc2c1,130*,17,0.96,-30,32,90
O=C(CNCc1ccco1)Nc1ccc(Oc2ccccc2)cc1,100,13,0.97,1,23,96
Cc1cc(C)cc(OCC(=O)NNC(=O)CN2C(=O)c3ccccc3C2=O)c1,87,-2,1.1,15,13,101
CC1CCCCC1NC(=O)COC(=O)CNC(=O)c1cccc(F)c1 (configuration not stated),102,19,1.2,-3,-18,86
CC(=O)Nc1ccc(Nc2nc(Cl)nc(Nc3ccc(NC(C)=O)cc3)n2)cc1,102,8,0.85,-4,-14,96
NC(=S)Nc1nc2ccccc2s1,134*,-55,1.4,-40,47,155*
COc1cc2cc3c(N)c(C(=O)NCc4ccco4)sc3nc2cc1OC,146*,15,0.98,-51,29,92
CC[n+]1c(/C=C2/C=C(C)CC(C)C2)sc2ccccc21 (configuration not stated),71,19,0.81,29,-9,86
O=[N+]([O-])c1ccc2nc(/C=C/c3ccc(Cl)cc3)[nH]c2c1,83,20,0.97,19,136*,86
Cc1ccc(/C(N)=N/OC(=O)Cc2cccs2)cc1,150*,12,2.7,-55,108,99
